Test results: PMC9053626 (RSC Advances, 2020)

Tests used:
4T1 cells = test: MTT cytotoxicity assay; format: cell-based, murine; settings: Mus musculus
Procedure, shortened: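 4T1 cells grown in 1640 medium with 5% FBS and 1% penicillin/streptomycin at 37 °C, 5% CO2. Seeded at 2000 cells/well for 24 h, then exposed to a range of test concentrations for 48 h or 72 h. Washed twice with cold PBS, given fresh medium plus MTT for 4 h, formazan dissolved in DMSO, A570 read. Inhibition rate calculated relative to untreated control absorbance.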

[1] = system: 4T1 cell tumor-bearing xenograft model; test: In vivo antitumor study and histological evaluation; set-up: species or system female BABL/c mice
Procedure, shortened: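 Orthotopic 4T1 model: 0.1 mL of 4T1 cells (1 × 107 mL−1) injected into the fourth pair of breast pads. At 50–100 mm3 tumours, mice randomised into three groups (n = 6). Killed day 14; heart, liver, lung, spleen, kidney and tumour fixed in 10% formaldehyde for H&E.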

[2] = release medium vs anhydrous ethanol; cited from earlier work

## C[C@H]1[C@@H](O)O[C@@H]2O[C@@]3(C)CC[C@H]4[C@H](C)CC[C@@H]1[C@@]24OO3 [DHA-Sol, Dihydroartemisinin]
4T1 cells; 4T1, 48 h
  IC50: 2.31 ± 0.1 µM
4T1 cells; 4T1, 72 h
  IC50: 0.62 ± 0.02 µM
[1]; after 14 days, i.v. 0.07 mmol DHA kg^−1 on days 1, 3, 5, 7, 9, saline group 3309.68 ± 441.61
  tumor volume: 867.27 ± 117.43 mm^3
[1]; end of the experiment, p > 0.1
  body weight change versus saline group: a significant change in the body weight of rats was not observed
[1]; n = 6 per group, 0.07 mmol DHA kg^−1 i.v. five times
  survival of mice during the experiment: two mice treated with the DHA-Sol group died during the experiment
[2]
  stability of DHA in the release medium: degraded quickly in the release medium
